RGS4 block = RGS4 inhibitors, primary screen, cell-based, HEK293 M3R inducible RGS4, calcium flux; Regulator of G-protein signaling 4 (Homo sapiens), P49798; Fluo-4 calcium flux; active compounds read high; triggered by carbachol at its EC20; B-score at 10 µM; actives 0.45% (n = 310,000);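 active = B-score, a plate-corrected calcium signal, over three deviations above library mean, with baseline fluorescence within five deviations of library mean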;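 also: RGS4 expression induced by doxycycline in cells with stable M3 receptor; B-score is computed from the integrated fluorescence ratio over baseline after carbachol; higher B-score means a larger calcium signal and so more RGS4 inhibition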
Target sequence (P49798 whole entry, looked up): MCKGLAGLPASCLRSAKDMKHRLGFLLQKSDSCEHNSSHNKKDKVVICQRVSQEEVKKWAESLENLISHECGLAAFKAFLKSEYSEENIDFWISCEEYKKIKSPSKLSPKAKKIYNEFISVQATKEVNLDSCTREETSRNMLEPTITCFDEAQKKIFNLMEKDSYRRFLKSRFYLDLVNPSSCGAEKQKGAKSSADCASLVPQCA
RGS4 pot = RGS4 potentiators or activators, primary screen, cell-based, HEK293 M3R inducible RGS4, calcium flux | carbachol calcium flux Fluo4; active compounds read low | B-score at 10 µM | actives 0.92% (n = 310,000) | AID 463111, 2010;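 active = B-score of the integrated calcium signal more than 4 SD below the library mean, with starting fluorescence not abnormally high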;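 also: negative B-score means reduced calcium response which marks RGS4 activation or potentiation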
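Also added: carbachol at ECmax as muscarinic agonist stimulus; Assay system: HEK293 cells with stable M3R and inducible RGS4; Timing: overnight RGS4 induction, 30 min dye load 37 °C, 20 min compound RT; Measured by: Fluo4-AM (2 µM) calcium-flux fluorescence, kinetic read.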
MrgX1 antagonist = antagonists of human MrgX1 receptor, primary screen, HEK293 cells, Fluo-4 calcium flux | Mas-related G-protein coupled receptor member X1 (Homo sapiens), Q96LB2 | BAM8-22 antagonism; active compounds read low | B-score at 10 µM | actives 1.3% (n = 310,000) | AID 588676, 2011;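 active = calcium-response B-score plate-corrected more than 3 library SD below zero, starting fluorescence within 5 deviations, no agonist response on first addition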;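 also: peak minus trough fluorescence over baseline after final BAM8-22 challenge near maximal dose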
Target sequence (Q96LB2 whole entry, looked up): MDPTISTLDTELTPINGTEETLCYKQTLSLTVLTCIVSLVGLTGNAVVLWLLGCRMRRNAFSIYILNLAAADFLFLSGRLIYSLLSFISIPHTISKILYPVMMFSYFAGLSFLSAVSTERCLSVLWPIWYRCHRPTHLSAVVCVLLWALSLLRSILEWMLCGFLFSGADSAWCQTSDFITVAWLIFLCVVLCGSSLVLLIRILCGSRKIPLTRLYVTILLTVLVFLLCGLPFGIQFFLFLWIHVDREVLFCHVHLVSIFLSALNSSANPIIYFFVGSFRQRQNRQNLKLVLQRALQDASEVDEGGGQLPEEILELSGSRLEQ
MrgX1 PAM = positive allosteric modulators of MrgX1, primary screen, HEK293 cells, Fluo-4 calcium flux; Mas-related G-protein coupled receptor member X1 (Homo sapiens), Q96LB2; FDSS; active compounds read high; B-score at 10 µM; actives 0.63% (n = 310,000);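 active = plate-corrected calcium response at least 3 library SD above typical, normal starting fluorescence, not activating the receptor alone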;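 also: compound read alongside a low EC10 to EC30 dose of BAM8-22 agonist; peak minus trough fluorescence over baseline measured at the second addition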
MrgX1 agonist = agonists of human MrgX1 receptor, primary screen, HEK293 cells, Fluo-4 calcium flux | B-score at 10 µM | Fluo-4 calcium fluorescence, agonist mode; active compounds read high | AID 588627, 2011 | actives 0.44% (n = 310,000);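 active = calcium response B-score plate-corrected fluorescence ratio at least 3 library SD, with starting fluorescence B-score inside 5 SD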
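Material: HEK293 cells stably expressing human MrgX1 receptor | Quantity: 15,000 cells per well | Times: Cells plated overnight, dye loaded 0.5 h 37 °C, 0.5 h room temperature | Measured by: Kinetic Fluo-4 NW fluorescence of intracellular calcium | Control set: Positive and negative controls per plate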
RGS4 act valid = reduced carbachol calcium response, RGS4-induced M3R cells, confirmation, RGS4 activator project, cell-based, HEK293 M3R/RGS4 inducible, calcium flux, duplicate | shares compounds with RGS4 pot | inhibition, % at 10 µM | carbachol calcium flux Fluo4 | AID 602282, 2012 | actives 89% (n = 1,100);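 active = inhibition above 3 SD of the buffer control wells, cut at about 41% in these data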;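 also: signal is the integrated peak-minus-minimum Fluo4 fluorescence over baseline ratio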
RGS4 act ctr = counter-screen for RGS4 activators: effect in non-induced cells | shares compounds with RGS4 pot | HEK293 M3R non-induced RGS4, Fluo4 calcium flux; after carbachol challenge at its EC90 | inhibition, % at 10 µM | actives 82% (n = 1,100);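 active = inhibition exceeding 3 SD of buffer-only control wells, cut at about 26% in these data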;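 also: percent drop in integrated peak-minus-baseline over baseline Fluo4 ratio after carbachol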
Numbers without * were called inactive; i = inactive; · = no result shown. The list is not random: actives were taken first. Their share in the collection is about 3.5%.

SMILES | RGS4 block | RGS4 pot | MrgX1 antagonist | MrgX1 PAM | MrgX1 agonist | RGS4 act valid | RGS4 act ctr
Cc1ccc2c(c1)NC(=O)C(CC(=O)Nc1ccc(CN3CCC(C)CC3)cc1)O2 (configuration not stated) | i | -7.69* | i | i | i | 92.0* | 94.8*
Cc1ccc(CC(=O)N2CC(C)OC(C)C2)cc1 (configuration not stated) | i | i | i | i | i | · | ·
COCc1cc(N2CCOCC2)nc(-c2ccccc2)n1 | i | i | i | i | i | · | ·
CC(C)NS(=O)(=O)c1ccc(NC(=O)C(C)Oc2ccc(C(=O)c3ccccc3)cc2)cc1 (configuration not stated) | i | -7.66* | -8.57* | i | i | 69.5* | 74.3*
COc1ccc(NC(=O)CC2C(=O)N(c3ccc(F)cc3)C(=S)N2NC(=O)c2ccc(Cl)cc2)cc1 (configuration not stated) | i | -11.2* | i | i | i | 0.0 | 0.0
CC(=O)/C(=N/Nc1ccccc1[N+](=O)[O-])N1CCCc2ccccc21 | i | -11* | i | i | i | 93.0* | 89.3*
CC(=O)/C(N=Nc1ccc(-n2ccc(C(F)(F)F)n2)cc1)=C(\C)O | i | i | i | i | i | · | ·
COc1ccc(C)c2sc(=NC(=O)c3cccc(N4C(=O)CCC4=O)c3)n(C)c12 | i | i | i | i | i | · | ·
CCOc1cccc(CN(C)CC2CCCN(CCc3ccc(Cl)cc3)C2)c1O (configuration not stated) | i | i | i | i | i | · | ·
Cc1ccc(S(=O)(=O)Nc2cccc(C(=O)NCC(c3ccco3)N(C)C)c2)cc1F (configuration not stated) | i | -8.16* | i | i | i | 66.0* | 83.8*
CN(C)C(=O)c1ccc(Nc2nc(-c3cccs3)nc3ccccc23)cc1 | i | i | i | i | i | · | ·
CC(C)CCNC(=O)CN(Cc1ccco1)C(=O)CCC(=O)Nc1nccs1 | i | i | i | i | i | · | ·
CC(=O)c1ccc(NC(=O)c2ccc(CNc3c(N4CCOCC4)c(=O)c3=O)cc2)cc1 | i | i | i | i | i | · | ·
COc1ccc(N2C(=O)CSC2c2cccc(OC)c2OC)cc1 (configuration not stated) | i | -11.3* | i | i | i | 85.5* | 46.3*
CCCN1CCC(NC(=O)C2CCN(C(C)=O)CC2)CC1 | i | i | i | i | i | · | ·
COC(=O)CN(c1cccc(C)c1)S(=O)(=O)c1ccccc1 | i | i | i | i | i | · | ·
CC(C)CO/C(=N/S(=O)(=O)c1ccccc1)c1ccccc1 | i | i | i | i | i | · | ·
CCOc1ccc2oc(C(=O)N3CCN(c4ccccc4OCC)CC3)c(C)c2c1 | i | -10.3* | i | i | i | 91.5* | 78.8*
S=C(Nc1cccc(Cl)c1)NC1CC2CCCC(C1)N2C1CCCC1 (configuration not stated) | i | i | i | i | i | · | ·
CCC(CC)C(=O)Nc1cccc(C(=O)N2CCCCCC2)c1 | i | i | i | i | i | · | ·
CC(=O)N1CCN(c2ccc(NC(=O)c3cccc([N+](=O)[O-])c3)cc2)CC1 | i | i | i | i | i | · | ·
CN(C)CCC1Sc2ccccc2Oc2ccccc21 (configuration not stated) | i | -7.64* | i | i | i | 73.5* | 83.8*
CC1CC(C)(C)N(C(=O)CSc2ccc(-c3ccc(F)cc3)nn2)c2ccccc21 (configuration not stated) | i | -12.8* | i | i | i | 93.5* | 72.3*
Cc1ccc2c(c1)N(C(=O)CCC(=O)NCCCN1CCC(Cc3ccccc3)CC1)CCO2 | i | i | i | i | i | · | ·
CCOC(=O)c1[nH]ncc1CN1CCC(Cc2cccc(OC)c2)(C(=O)OCC)CC1 | i | i | i | i | i | · | ·
SMILES | RGS4 block | RGS4 pot | MrgX1 antagonist | MrgX1 PAM | MrgX1 agonist | RGS4 act valid | RGS4 act ctr
O=C(c1ccc2c(=O)n3c(nc2c1)CCCCC3)N1CCN(C(c2ccccc2)c2ccccc2)CC1 | i | -7.72* | i | i | i | 93.0* | 92.3*
CCCCN(CC)CCNC(=O)c1cc2c(-c3ccc(Cl)cc3)nn(C)c2s1 | i | -8.86* | i | i | i | 72.5* | 56.8*
CCN(CC)CC#CCC(O)(c1ccccc1)C1CCCCC1 (configuration not stated) | i | -10.5* | i | i | i | 91.0* | 90.3*
O=C(CSc1nncs1)Nc1ccc2[nH]c(=O)[nH]c2c1 | i | i | i | i | i | · | ·
CC(Oc1ccccc1)C(=O)Nc1ccc(C(N)=O)cc1 (configuration not stated) | i | i | i | i | i | · | ·
Cc1ccccc1NC(=O)c1cccc2nc3ccccc3nc12 | i | -7.76* | i | i | i | 86.0* | 59.3*
COC(=O)c1cccc(Nc2nc(-c3cccnc3)nc3ccccc23)c1 | i | -8.43* | i | i | i | 42.0* | 0.0
CCOC(=O)c1c(NC(C)=O)sc2c(OCCN(CC)CC)c(Br)ccc12 | i | -10.4* | i | i | i | 90.0* | 38.8*
CN1C2CCC1CC(OC(c1ccccc1)c1ccccc1)C2 (configuration not stated) | i | -8.84* | i | i | i | 92.0* | 91.3*
CCCCCCNS(=O)(=O)c1ccc(Cl)s1 | i | -9.97* | i | i | i | 43.0* | 83.8*
CCCc1cc(=O)n2[nH]c(NC(=O)c3ccco3)nc2n1 | i | i | i | i | i | · | ·
COc1ccc(OCCC(=O)OCC(=O)c2ccc[nH]2)cc1 | i | i | i | i | i | · | ·
c1ccc(Cn2c(-c3ccccc3)c[n+]3c2SCCC3)cc1 | i | -11* | i | i | i | 92.5* | 88.8*
C=CCC(=O)N1CCCC(CO)(Cc2ccc(F)cc2F)C1 (configuration not stated) | i | i | i | i | i | · | ·
O=c1c2c(nc3n1CCCCC3)-c1ccccc1CC21CCCCC1 | i | -15.9* | i | i | i | 90.5* | 78.8*
Fc1ccc(N2CCN(C3=Nc4cccc5cccc3c45)CC2)cc1 | i | -12.6* | i | i | i | 93.5* | 73.8*

High-throughput results deposited in PubChem BioAssay by Johns Hopkins Ion Channel Center.
